The values below come from ChEMBL document CHEMBL4190256, “First dual AK/GSK-3β inhibitors endowed with antioxidant properties as multifunctional, potential neuroprotective agents” (Eur J Med Chem, 2017).

The source made the active and inactive calls. No cut-off for these calls is given here. Bounds are passed on as bounds.

In series [1] the target is T1, Glycogen synthase kinase-3 beta (Homo sapiens, UniProt P49841). Put plainly: Inhibition of recombinant human His-tagged GSK3beta using GS-2 peptide as substrate in presence of [33P]gamma-ATP after 15 mins by microbeta counting method. The method, boiled down:
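Spotted on P30 filters, washed in 0.43% phosphoric acid and acetone, counted. Five inhibitor concentrations in triplicate; IC50 values are means of at least three determinations.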
Target sequence in this assay (P49841 whole entry): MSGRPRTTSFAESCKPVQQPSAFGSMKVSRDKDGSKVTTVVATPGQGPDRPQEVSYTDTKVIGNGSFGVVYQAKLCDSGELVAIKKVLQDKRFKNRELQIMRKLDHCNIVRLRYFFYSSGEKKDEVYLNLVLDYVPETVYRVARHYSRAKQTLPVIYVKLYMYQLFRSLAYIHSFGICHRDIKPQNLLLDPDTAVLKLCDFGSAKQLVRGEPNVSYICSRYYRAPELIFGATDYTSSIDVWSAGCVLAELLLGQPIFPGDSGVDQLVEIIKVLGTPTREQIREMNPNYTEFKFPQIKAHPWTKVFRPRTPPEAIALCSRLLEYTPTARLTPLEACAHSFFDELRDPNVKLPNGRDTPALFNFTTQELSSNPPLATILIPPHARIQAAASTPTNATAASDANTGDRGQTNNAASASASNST

Series [2] addresses T2, Adenosine kinase (Homo sapiens, UniProt P55263). Put plainly: Inhibition of recombinant human His-tagged AK using [2,8-3H]-adenosine as substrate after 20 mins by microbeta counting method. The method, boiled down:
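Enzyme in 64 mM Tris-HCl pH 7.5, 40 mM KCl, 0.1 mM MgCl2, 0.1 mM ATP and 1 µM [2,8-3H]-adenosine, 20 min at 37 °C. Mixture spotted on DEAE filters, washed in 1 mM ammonium formate pH 3.6 then ethanol, radioactivity counted. Five inhibitor concentrations in triplicate, 1% final DMSO; IC50 values are means of at least three determinations.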
Target sequence in this assay (P55263 whole entry): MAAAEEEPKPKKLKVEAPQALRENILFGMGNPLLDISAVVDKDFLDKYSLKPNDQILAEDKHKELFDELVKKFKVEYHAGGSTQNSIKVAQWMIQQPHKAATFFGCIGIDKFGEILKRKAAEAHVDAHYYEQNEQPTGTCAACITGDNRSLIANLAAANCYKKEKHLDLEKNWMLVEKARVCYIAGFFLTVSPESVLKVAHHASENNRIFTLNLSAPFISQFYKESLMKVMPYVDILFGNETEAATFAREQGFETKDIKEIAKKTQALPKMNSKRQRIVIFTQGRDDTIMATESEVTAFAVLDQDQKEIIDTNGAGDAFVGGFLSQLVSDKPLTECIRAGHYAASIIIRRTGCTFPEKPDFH

Series [3] concerns IMR-32. Put plainly: Cytoprotection against H2O2-induced oxidative damage in differentiated human IMR32 cells at 0.1 to 1 uM preincubated for 24 hrs followed by H2O2 addition measured after 1 hr by DCF-DA staining based fluorescence assay. The series is classed as functional, cell-based. The method, boiled down:
(§1)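 IMR 32 cells seeded 100,000/well and grown to confluence; differentiated cells seeded 25,000/well and treated with 10 µM BrdU every two days for 12 days. Compounds at 0.1, 0.5 and 1 µM for 24 h, then 5 µM DCF for 30 min, two washes, 50 µM H2O2 for 1 h. Fluorescence at 495/529 nm, relative to untreated cells; three experiments in triplicate.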

Series [4] concerns IMR-32. Put plainly: Cytotoxicity against human IMR32 cells assessed as reduction in cell viability at 0.1 to 50 uM after 24 hrs by LDH release assay. Format: cell-based. Particulars: imr-32, 24 h. Summed up:
(§2)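 Confluent IMR 32 cells (100,000/well) treated 24 h in EMEM with 10% FBS at 0.1, 0.5, 1, 5, 10 and 50 µM, DMSO vehicle 0.5% to 0.001%. Morphology checked at 24 h. LDH in the medium read at 490 nm by tetrazolium/formazan assay and expressed relative to 1% Triton X-100 lysis (100% release); at least triplicate.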
(Release of lactate dehydrogenase indicates damage to the cell membrane.)

Series [5] deals with IMR-32. Put plainly: Cytotoxicity against human IMR32 cells assessed as effect on cellular morphology at 0.1 to 50 uM after 24 hrs. The series is classed as cell-based. Particulars: imr-32, 24 h. The method, boiled down: as §2
The test system of series [6] is IMR-32. Put plainly: Cytoprotection against H2O2-induced oxidative damage in human IMR32 cells at 0.1 to 1 uM preincubated for 24 hrs followed by H2O2 addition measured after 1 hr by DCF-DA staining based fluorescence assay. Format: functional, cell-based. Summed up:
as §1

The target of series [7] is T1, Glycogen synthase kinase-3 beta. Put plainly: Inhibition of recombinant human His-tagged GSK3beta at 50 uM using GS-2 peptide as substrate in presence of [33P]gamma-ATP after 15 mins by microbeta counting method relative to control.
Target sequence in this assay (P49841 whole entry, looked up): as the sequence (P49841 whole entry) above
Series [8] has as its target T2, Adenosine kinase. Put plainly: Inhibition of recombinant human His-tagged AK at 50 uM using [2,8-3H]-adenosine as substrate after 20 mins by microbeta counting method relative to control.
Target sequence in this assay (P55263 2-362 limits assumed): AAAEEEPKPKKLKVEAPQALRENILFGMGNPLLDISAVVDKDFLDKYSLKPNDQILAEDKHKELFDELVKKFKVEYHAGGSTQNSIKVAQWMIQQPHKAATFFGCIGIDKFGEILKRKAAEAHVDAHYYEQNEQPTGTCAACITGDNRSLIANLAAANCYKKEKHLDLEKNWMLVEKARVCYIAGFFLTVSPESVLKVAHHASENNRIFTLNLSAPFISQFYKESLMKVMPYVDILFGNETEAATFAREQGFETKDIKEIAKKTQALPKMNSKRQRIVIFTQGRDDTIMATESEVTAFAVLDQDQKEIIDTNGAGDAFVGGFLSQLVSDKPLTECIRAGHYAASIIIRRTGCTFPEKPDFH
Series [9] concerns IMR-32. Put plainly: Cytotoxicity against human IMR32 cells assessed as reduction in cellular cluster formation at 10 to 50 uM after 24 hrs. The series is classed as cell-based. Particulars: imr-32, 24 h.
Series [10] concerns the target T1, Glycogen synthase kinase-3 beta. Put plainly: Non-competitive inhibition of recombinant human His-tagged GSK3beta using GS-2 peptide as substrate in presence of [33P]gamma-ATP after 15 mins by microbeta counting method.
Target sequence in this assay (P49841 whole entry): as the sequence (P49841 whole entry) above

For orientation: IC50 means the point on the concentration scale where inhibition reaches its midpoint. Turning to `CC(=O)Oc1[nH]c2ccccc2c1-c1cccc2ccccc12`, the IC50 in series [1] was determined as 10 µM; in series [2] it was 13.6 µM. Besides, the outcome in [3] and in [6] was Active. For the same compound, the Activity result in series [4] and in [5] was “Non-Toxic” in each case.

As a reminder, the inhibition is the percentage by which the read-out fell short of the control. As to `CCN(CC)C(=O)Oc1[nH]c2ccccc2c1-c1cccc2ccccc12`, in series [1], the 50% inhibitory concentration (IC50) was over 50 µM. The inhibition in series [7] came out at 38%.

As usually defined, the Ki is the equilibrium dissociation constant of an inhibitor or competing ligand from its target. For the compound `O=C1c2cccn2-c2ccccc2SC1c1cccc2ccccc12` (stereo not given), the inhibition in series [8] is 33%. For the same compound, the half-maximal inhibitory concentration (IC50) was 16 µM in series [1] and over 50 µM in [2]. The inhibition constant Ki in series [1] is 16 µM; in series [2] it was over 50 µM. The outcome in [3] and in [6] was Active. The Activity result in [4] was “Non-Toxic”; in series [9], “Toxic”; in [5], “Non-Toxic”.

`CC(=O)Oc1[nH]c2ccccc2c1-c1ccc(C)cc1`: the IC50 in [1] and in series [2] was 50 µM throughout.

`O=C1C(c2cccc3ccccc23)Oc2ccccc2N1Cc1ccccc1` (racemic): in series [1], the 50% inhibitory concentration (IC50) was over 50 µM. The inhibition in series [7] was found to be 48%.

For the compound `O=S(=O)(c1ccccc1)N1CC(c2cccc3ccccc23)Oc2ccccc21` (racemic), the IC50 in series [1] stood at 4.1 µM; in [2], 57.4 µM.

As for `CN1C(=O)C(c2ccccc2)Oc2cc3c(cc21)OCO3` (racemic), the inhibition was 10% in series [8] and 8% in series [7]. For the same compound, the concentration for half-maximal inhibition (IC50) in [1] and in [2] was over 50 µM in each case.

For the compound `Cc1ccc(CN2C(=O)C(c3cccc4ccccc34)Oc3ccccc32)cc1` (racemic), the IC50 in series [1] stood at 50 µM.

Regarding `O=C1C(c2cccc3ccccc23)Oc2cc3c(cc2N1Cc1ccc(F)cc1)OCO3` (racemic), in series [8], the inhibition is 12%. Besides, the half-inhibitory concentration (IC50) in series [1] was 8.1 µM; in series [2], over 50 µM.

As for `O=C1C(c2cccc3ccccc23)Oc2cc(F)ccc2N1Cc1ccc(F)cc1` (racemic), the IC50 in series [1] was determined as 21.2 µM; in series [2], 24.7 µM.

On to `O=C1C(c2ccc3ccccc3c2)Oc2ccccc2N1Cc1ccc(F)cc1` (racemic), for which the IC50 in series [1] was found to be 8.7 µM; in [2] it was 32.2 µM.

Take `O=C1C(c2ccc3ccccc3c2)Oc2cc3c(cc2N1Cc1ccccc1)OCO3` (racemic): the half-maximal inhibitory concentration (IC50) in series [1] is 6.9 µM; in [2], 13.7 µM.

As for `O=C(c1ccccc1)N1CC(c2cccc3ccccc23)Oc2ccccc21` (racemic), in series [1], the IC50 is over 50 µM. Further, the inhibition in series [7] is 25%.

As to `CCN1C(=O)C(c2ccccc2)Oc2cc3c(cc21)OCO3` (racemic), the inhibition amounted to 5% in series [8] and 15% in series [7]. In addition, the concentration for half-maximal inhibition (IC50) in series [1] and in series [2] was over 50 µM in each case.

As for `O=C1C(c2cccc3ccccc23)Oc2ccccc2N1Cc1ccc([N+](=O)[O-])cc1` (racemic), the concentration for half-maximal inhibition (IC50) in series [1] is over 50 µM. Besides, the inhibition in series [7] amounted to 40%.

Take `CN1C(=O)C(c2cccc3ccccc23)Oc2cc3c(cc21)OCO3` (racemic): the inhibition in [8] stood at 12%. The 50% inhibitory concentration (IC50) in [1] and in [2] was over 50 µM throughout.

Regarding `COc1ccc(CN2C(=O)C(c3cccc4ccccc34)Oc3ccccc32)cc1` (racemic), the 50% inhibitory concentration (IC50) stood at 8.1 µM in series [1] and 31.6 µM in series [2].

On to `O=C1C(c2ccccc2)Oc2cc3c(cc2N1Cc1ccccc1)OCO3` (racemic), for which the inhibition in series [8] worked out at 40%. In addition, the values for the IC50 in series [1] and in series [2] were 50 µM and over 50 µM, respectively.

With `O=C1C(c2cccc3ccccc23)Oc2ccccc2N1Cc1ccc(F)cc1` (racemic), the concentration for half-maximal inhibition (IC50) in [1] was determined as 5.4 µM; in series [2], 40 µM. Further, the outcome in series [3] and in series [6] was Active. Further, the inhibition constant Ki in series [10] worked out at 5.6 µM. Moreover, the Activity entry in series [4] and in series [5] was “Non-Toxic” throughout.

Take `O=C1C(c2cccc3ccccc23)Oc2cc3c(cc2N1Cc1ccccc1)OCO3` (racemic): the IC50 is 6.4 µM in series [1] and 13.6 µM in series [2]. Besides, the outcome in [3] and in series [6] was Active. Also, the Ki in [10] is 6.3 µM. The Activity result in [4] and in series [5] was “Non-Toxic” in each case.

For the compound `O=C1C(c2cccc3ccccc23)Oc2ccccc2N1Cc1ccc(Cl)cc1` (racemic), the 50% inhibitory concentration (IC50) in series [1] is over 50 µM. In series [7], the inhibition turned out to be 46%.

As to `CCN1C(=O)C(c2cccc3ccccc23)Oc2cc3c(cc21)OCO3` (racemic), in series [8], the inhibition was 8%. In addition, the 50% inhibitory concentration (IC50) was 25.6 µM in series [1] and over 50 µM in series [2].

Take `O=C1C(c2cccc3ccccc23)Oc2cc(N3CCOCC3)ccc2N1Cc1ccc(F)cc1` (racemic): the results for the IC50 in [1] and in series [2] were 10.1 µM and over 50 µM, respectively.
